Rows were chosen to be rich in hits. Some 2% of all compounds tested hit in one or more screens of this group.
core dimer inh: inhibitors of HCV core protein dimerization, primary screen, biochemical, TR-FRET, high-throughput; TR-FRET GST/Flag-core106 dimerization, 1536-well; inhibition, % at 5 µM; hit rate 0.33% among 300,000;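 active = inhibition above the mean of all tested compounds plus 3 SD, set per screening campaign, cut at about 45% in these data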
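System – GST-tagged and Flag-tagged HCV core protein residues 1-106 · Repeats – one well for each compound · Technique – TR-FRET 671 and 617 nm emission · Doses – one concentration, 5 µM, in 0.5% DMSO · Times – 4 h, 22.5 °C incubation · Also added – Eu donor and XL665 acceptor anti-tag antibodies · Measure – percent inhibition of core106 dimerization signal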
MLLE-PAM2 inh: inhibitors of PABP1 MLLE–PAM2 peptide binding, primary screen, biochemical, fluorescence polarization, FITC-PAM2, GST-MLLE; AID 588489, 2011; inhibition, % at 20 µM; hit rate 0.36% among 360,000; in the data active = inhibition above about 35%, passing the limit was not always enough
Target sequence (P11940 whole entry, looked up): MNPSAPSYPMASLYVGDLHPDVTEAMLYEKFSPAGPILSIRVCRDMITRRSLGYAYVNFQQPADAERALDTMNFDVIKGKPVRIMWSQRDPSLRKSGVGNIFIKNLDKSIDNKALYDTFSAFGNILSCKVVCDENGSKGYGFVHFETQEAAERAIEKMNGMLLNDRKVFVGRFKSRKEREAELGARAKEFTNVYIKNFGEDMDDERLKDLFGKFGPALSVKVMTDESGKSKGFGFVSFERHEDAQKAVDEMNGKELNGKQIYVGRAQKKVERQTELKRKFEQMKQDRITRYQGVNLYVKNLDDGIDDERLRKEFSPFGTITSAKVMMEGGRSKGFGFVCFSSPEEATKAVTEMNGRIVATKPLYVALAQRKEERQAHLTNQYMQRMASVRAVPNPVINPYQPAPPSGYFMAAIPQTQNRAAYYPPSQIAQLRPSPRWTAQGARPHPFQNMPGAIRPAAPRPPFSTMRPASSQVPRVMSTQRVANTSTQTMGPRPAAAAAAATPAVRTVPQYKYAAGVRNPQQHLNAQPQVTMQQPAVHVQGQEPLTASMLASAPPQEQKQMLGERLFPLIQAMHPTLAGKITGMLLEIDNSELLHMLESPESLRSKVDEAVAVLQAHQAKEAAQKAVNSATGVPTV
PABP FP inh: PABP poly(A) RNA binding inhibitors, primary screen, biochemical, fluorescence polarization, uHTS; inhibition, % at 35 µM; hit rate 1% among 290,000; AID 2014, 2009;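 also: calls also rest on retests at 20 µM and on dose response follow-up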
DNA FID counter-1: compounds displacing fluorescent DNA intercalator, primary screen, artefact control for HCV NS3 helicase inhibitor project, biochemical, FID fluorescence; hit rate 0.17% among 290,000; DNA fluorescent intercalator displacement; inhibition, % at 7.9 µM; AID 1845, 2009; in the data active = inhibition above about 37%;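 also: higher means more ethidium bromide displaced from hairpin DNA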
HCV NS3 hel inh: inhibitors of HCV NS3 helicase, primary screen, biochemical, Cy5 molecular beacon fluorescence | Hepatitis C virus NS3 helicase | NS3 helicase DNA unwinding | inhibition, % at 10.9 µM | hit rate 0.56% among 290,000 | AID 1800, 2009;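 active = inhibition above the mean of all tested compounds plus 3 SD, set per campaign, cut at about 35% in these data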
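Control set: DMSO versus 110 µM thioflavine S; Material: NS3 helicase fragment of HCV; Measured by: Cy5 fluorescence at 0 and 60 min, beacon hairpin quenching; Read-out basis: percent inhibition from t60/t0 fluorescence ratio; Times: reaction time 60 min, 25 °C; Repeats: single replicate; Compound dosing: single dose, 10.9 µM nominal final, DMSO 0.8% final.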
eIF4H inh: human eIF4H binding inhibitors, primary screen, translation initiation inhibitor project, biochemical, uHTS, fluorescence polarization; Eukaryotic translation initiation factor 4H (Homo sapiens), Q15056; eIF4H fluorescence polarization binding assay; inhibition, % at 35 µM; hit rate 0.94% among 290,000; AID 2012, 2009;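 also: calls also rest on retests at 20 µM and on dose response follow-up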
NS3 hel confirm: HCV NS3 helicase inhibitors, retest, confirmation, biochemical, Cy5 molecular beacon fluorescence, triplicate; shares compounds with HCV NS3 hel inh; NS3 helicase DNA unwinding; inhibition, % at 10.9 µM; hit rate 31% among 1,600; AID 1943, 2009;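 active = inhibition above the mean of all tested compounds plus 3 SD, cutoff set per campaign, cut at about 36% in these data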
DNA FID counter-2: compounds displacing fluorescent DNA intercalator, artefact control for HCV NS3 helicase inhibitor project, biochemical, FID fluorescence, triplicate; shares compounds with HCV NS3 hel inh; DNA fluorescent intercalator displacement; inhibition, % at 7.9 µM; hit rate 4% among 1,600; AID 1945, 2009; in the data active = inhibition above about 37%;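 also: higher means more displacement of ethidium bromide from the DNA hairpin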
Hits are given with their value; - = inactive; ? = inconclusive; . = not tested or not shown. Unless noted, no rule for the calls is given here.

SMILES	core dimer inh	MLLE-PAM2 inh	PABP FP inh	DNA FID counter-1	HCV NS3 hel inh	eIF4H inh	NS3 hel confirm	DNA FID counter-2
NC(c1ccccc1)c1csc(Nc2ccc(C(F)(F)F)cn2)n1 (centres undefined)	.	-	.	.	.	.	.	.
CCn1cc(S(=O)(=O)Nc2cc(F)ccc2C)cn1	-	-	-	-	59	-	-	-
Cn1cccc1Cc1nnc(SCC(=O)Nc2nc3ccccc3s2)n1CCc1ccccc1	-	-	-	-	52	-	-	-
O=C(c1ccc(C#CC2(O)CCCCC2)cc1)N1CCN(Cc2ccccc2)CC1	-	-	-	-	-	-	.	.
Cc1ccc(C(=O)C2=C(O)C(=O)N(Cc3ccco3)C2c2cccc(Br)c2)o1 (centres undefined)	-	-	-	-	101	-	92	-
Cc1cn([C@H]2C[C@H](O)[C@@H](/C=C/C(=O)NCCN3CCCCC3)O2)c(=O)[nH]c1=O	.	-	.	.	.	.	.	.
CC1=NN(C(N)=S)C(=O)C1N=Nc1ccc(Br)cc1 (centres undefined)	.	-	-	-	40.6	-	-	-
COc1nc2ccccc2cc1-c1noc(-c2cccnc2)n1	.	.	-	.	.	-	.	.
CN(C)c1ccc(N=Nc2ccc(C(=O)O)cc2)cc1	-	-	64.2	-	62.5	69.7	-	-
CN(C)CCN(C(=O)c1ccc2c(c1)OCCO2)c1nc2ccc(Cl)cc2s1	-	-	-	-	-	-	.	.
CCCCOc1ccc(N2C(=O)CC(N(O)c3ccccc3)C2=O)cc1 (centres undefined)	-	-	-	-	37.2	-	-	-
CCOc1ccc(N2C(=O)CC(Sc3nc(CC(C)C)ccc3C#N)C2=O)cc1 (centres undefined)	-	-	-	-	39.4	-	64.8	-
CCOC(=O)CC(=O)CSc1ccc2nnc(-c3ccc(F)cc3)n2n1	-	-	-	-	38.4	-	-	-
O=C(CSc1nc2c(sc3ccccc32)c(=O)n1CCc1ccccc1)NCc1ccco1	-	-	-	-	-	-	.	.
CCOC(=O)c1c(NC(=S)Nc2ccccc2)sc2c1CC(C)(C)SC2	-	-	-	-	-	-	.	.
CCCn1c(C(C)Nc2nc(-c3ccc(Cl)c([N+](=O)[O-])c3)cs2)nc2cc(Cl)c(N3CCCCC3)cc21 (centres undefined)	-	-	-	-	91.6	-	-	-
CCOC(=O)C1=CCC(c2ccc(CC)cc2)N(S(=O)(=O)c2ccc(C)cc2)C1 (centres undefined)	.	-	.	.	.	.	.	.
CCN(CC)S(=O)(=O)c1ccc(C(=O)NCC(=O)NCc2ccc3c(c2)OCO3)cc1	.	-	.	.	.	.	.	.
Nc1cc(OCC(F)(F)F)cc([N+](=O)[O-])c1	-	-	-	-	-	-	.	.
O=C1c2ccccc2C(=O)N1c1ccccc1	.	-	.	.	.	.	.	.
CCCCc1cc(=O)oc2cc(OCC(=O)N[C@@H](Cc3ccccc3)C(=O)O)ccc12	-	-	-	-	50	-	-	-
CCC(=O)N1CCN(c2ccc(NC(=S)NC(=O)c3cccc([N+](=O)[O-])c3)cc2)CC1	-	43	-	-	-	-	.	.
O=C1c2ccccc2C(=O)N1Cc1nc2ccccc2c(=O)n1Cc1ccco1	-	.	-	.	.	-	.	.
CCN(CC)CC(O)c1cccn1-c1ccc(CNC(=O)NC(C)C)cc1 (centres undefined)	-	-	-	-	39	-	-	-
CC(=O)Oc1cc2c3c(c1)/C(=C1/SC(=S)NC1=O)C(=O)N3C(C)(C)C=C2C	-	-	-	-	53	-	80	-
SMILES	core dimer inh	MLLE-PAM2 inh	PABP FP inh	DNA FID counter-1	HCV NS3 hel inh	eIF4H inh	NS3 hel confirm	DNA FID counter-2
CCOc1ccc(NC(=O)CCN2C(=S)NC(C)(C)CC2C)cc1 (centres undefined)	-	-	75	-	-	5.7	.	.
COC(=O)c1sc(=S)n(-c2ccccc2OC)c1N	-	-	-	-	-	-	.	.
N=C1S/C(=C\c2ccco2)C(=O)N1c1ccc2c(c1)OCO2	-	-	40	-	40	-	-	-
O=C1C2C3C=CC(C4CC34)C2C(=O)N1/N=C/c1ccc(-c2ccc(Cl)cc2[N+](=O)[O-])o1 (centres undefined)	-	-	?	-	-	?	.	.
O=C(COc1ccc(-n2cnnn2)cc1)Nc1cccc(Cl)c1Cl	-	-	-	-	-	65	.	.
Nc1ccc2c3c(ccc([N+](=O)[O-])c13)CC2	.	-	.	.	.	.	.	.
Cc1cccc(NC(=O)CN2C(=O)N/C(=C\c3cccn3-c3cccc(C(=O)O)c3)C2=O)c1	-	-	-	-	37	-	-	-
Cc1ccc(NC(=O)CN2C(=O)S/C(=C\C(=O)Nc3ccc(Cl)cc3)C2=O)cc1	-	-	-	-	41	-	-	-
CCCCC1=CC2=C(c3ccco3)C(=O)C(C)(OC(=O)c3ccc(OC)cc3)C(=O)C2=CN1c1ccccc1 (centres undefined)	-	-	81	.	.	-	.	.
COc1cc(/C=C2/C(=O)NN(c3cccc(Cl)c3)C2=O)cc(OC)c1O	-	-	?	-	46.3	?	51.5	-
CCOc1cccc(CN2CCCC(C(=O)Nc3cccc(-n4cccn4)c3)C2)c1 (centres undefined)	-	-	-	-	-	-	.	.
CN(c1ccc(Cl)cc1)c1cc(=O)n(C)c2ccccc12	67.5	-	-	-	-	-	.	.
O=C1NC(=S)/C(=C\c2ccc(-c3ccccc3Cl)o2)S1	-	-	-	-	-	?	.	.
CC(CC(=O)NC1CCCCC1)S(=O)(=O)c1ccc2c(c1)NC(=O)CO2 (centres undefined)	-	-	-	-	37.6	-	-	-
Cc1ccc(C(=O)C2=C(O)C(=O)N(c3ncccn3)C2c2cccc(Cl)c2)o1 (centres undefined)	.	.	-	.	.	-	.	.
COc1cccc(=O)c2c(C)n(CC(=O)c3ccccc3)c(C)c12	67	-	-	-	58	-	-	-
Cc1ccc(C(=O)C2=C(O)C(=O)N(Cc3cccnc3)C2c2ccc(Br)cc2)o1 (centres undefined)	-	-	-	-	40	-	-	-
Cc1ccc(C(=O)N[C@H](C(=O)OCc2cc(=O)n3c(n2)sc2ccccc23)C(C)C)cc1	-	-	-	-	-	-	.	.
C=CCOc1c(Br)cc(/C=C2/NC(=S)N(C(C)=O)C2=O)cc1OC	-	-	-	-	-	-	.	.
CCCCn1c(NC(=O)c2ccc(F)cc2)c(C#N)c2nc3ccccc3nc21	-	.	.	.	.	.	.	.

Compound activity deposited in PubChem BioAssay by several laboratories.
